{"source": "paper PMC8040281", "about": "(EClinicalMedicine, 2021)", "key": {"[1]": {"format": "in vivo, human"}, "[2]": {"test": "12-lead ECG and 24-hour Holter monitoring", "format": "in vivo, human", "conditions": "ECG and Holter monitoring around first dose", "summary_of_the_method": "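Oral test compound given once daily, first two doses 3–7 days apart. 12-lead ECGs were part of safety assessments. 24-hour digital Holter monitoring was run around the first dose to detect QTc changes.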"}, "[3]": {"test": "First-in-human dose escalation: DLTs and MTD/RP2D", "format": "in vivo", "summary_of_the_method": "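Oral test compound once daily, starting at 60 mg/m2 (0.1 of preclinical non-severely toxic dose). Accelerated titration used 100% increments until ≥Grade 2 toxicity (alopecia excepted), then 3+3 with 25–50% steps. BSA-based dosing (actual dose −20 to +15% of calculated) later switched to flat doses to nearest 50 mg. Taxanes given IV. Toxicity graded by investigator per CTCAE v4.03.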"}, "clinical": {"test": "clinical", "conditions": "human, in vivo, po"}, "[4]": {"system": "metastatic or advanced solid malignant tumors", "test": "Anti-tumor activity, RECIST 1.1, investigator assessed", "format": "in vivo, human", "summary_of_the_method": "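Investigator-assessed RECIST 1.1 response in patients with measurable disease. Oral test compound given once daily continuously, alone or ~2 h before IV paclitaxel at label or institutional dose and schedule. Time to progression is given as a median in weeks by tumor type and KRAS status.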"}, "[5]": {"system": "NSCLC cell lines harboring KRAS mutations", "conditions": "nonclinical studies; ref [15]; cited from earlier work"}, "[6]": {"conditions": "TEAE, all dose levels, label TVB-2640 = monotherapy"}, "[7]": {"conditions": "across all dose levels, label TVB-2640 = monotherapy"}}, "note": "“Also recorded” adds a separate entry of the source. Read-outs that look alike come from different tables or passages of the source."}
{"compound": "Cc1nnc(-c2cc(C(=O)N3CCC(c4ccc(C#N)cc4)CC3)c(C)cc2C2CCC2)[nH]1", "note": "[TVB-2640]", "values": [{"measurement": "Any TEAE", "setting": "[1]; Any Grade, N = 76 monotherapy, N = 55 + paclitaxel", "value": "75 (98.7) n (%)"}, {"measurement": "Blood and lymphatic system disorders", "setting": "[1]; TEAE, Any Grade", "value": "11 (14•5) n (%)"}, {"measurement": "Eye disorders", "setting": "[1]; TEAE, Any Grade", "value": "38 (50.0) n (%)"}, {"measurement": "Gastrointestinal disorders", "setting": "[1]; TEAE, Any Grade", "value": "52 (68.4) n (%)"}, {"measurement": "Infections and infestations", "setting": "[1]; TEAE, Any Grade", "value": "36 (47.4) n (%)"}, {"measurement": "Investigations", "setting": "[1]; TEAE, Any Grade", "value": "22 (28•9) n (%)"}, {"measurement": "Metabolism and nutrition system disorders", "setting": "[1]; TEAE, Any Grade", "value": "31 (40•8) n (%)"}, {"measurement": "Musculoskeletal and connective tissue disorders", "setting": "[1]; TEAE, Any Grade", "value": "20 (26•3) n (%)"}, {"measurement": "Nervous system disorders", "setting": "[1]; TEAE, Any Grade", "value": "27 (35•5) n (%)"}, {"measurement": "Respiratory, thoracic, and mediastinal disorders", "setting": "[1]; TEAE, Any Grade", "value": "34 (44•7) n (%)"}, {"measurement": "Skin and subcutaneous tissue disorders", "setting": "[1]; TEAE, Any Grade", "value": "63 (82.9) n (%)"}, {"measurement": "PPE syndrome, incidence", "setting": "[1]; [6]", "value": 46, "unit": "%"}, {"measurement": "alopecia, incidence", "setting": "[1]; [6]", "value": 61, "unit": "%"}, {"measurement": "fatigue, incidence", "setting": "[1]; [6]", "value": 37, "unit": "%"}, {"measurement": "decreased appetite, incidence", "setting": "[1]; TEAE, monotherapy", "value": 26, "unit": "%"}, {"measurement": "dry eye, incidence", "setting": "[1]; TEAE, monotherapy", "value": 17, "unit": "%"}, {"measurement": "dry skin, incidence", "setting": "[1]; TEAE, monotherapy", "value": 22, "unit": "%"}, {"measurement": "lacrimation increased, incidence", "setting": "[1]; TEAE, monotherapy", "value": 13, "unit": "%"}, {"measurement": "rash, incidence", "setting": "[1]; TEAE, monotherapy", "value": 11, "unit": "%"}, {"measurement": "skin exfoliation, incidence", "setting": "[1]; TEAE, monotherapy", "value": 12, "unit": "%"}, {"measurement": "Blood and lymphatic system disorders", "setting": "[1]; TEAE, ≥Grade 3", "value": "3 (3•9) n (%)"}, {"measurement": "Eye disorders", "setting": "[1]; TEAE, ≥Grade 3", "value": "3 (3.9) n (%)"}, {"measurement": "Gastrointestinal disorders", "setting": "[1]; TEAE, ≥Grade 3", "value": "3 (3.9) n (%)"}, {"measurement": "Infections and infestations", "setting": "[1]; TEAE, ≥Grade 3", "value": "5 (6.6) n (%)"}, {"measurement": "Investigations", "setting": "[1]; TEAE, ≥Grade 3", "value": "6 (7•9) n (%)"}, {"measurement": "Metabolism and nutrition system disorders", "setting": "[1]; TEAE, ≥Grade 3", "value": "5 (6•6) n (%)"}, {"measurement": "Musculoskeletal and connective tissue disorders", "setting": "[1]; TEAE, ≥Grade 3", "value": "3 (3•9) n (%)"}, {"measurement": "Nervous system disorders", "setting": "[1]; TEAE, ≥Grade 3", "value": "1 (1•3) n (%)"}, {"measurement": "Respiratory, thoracic, and mediastinal disorders", "setting": "[1]; TEAE, ≥Grade 3", "value": "2 (2•6) n (%)"}, {"measurement": "Skin and subcutaneous tissue disorders", "setting": "[1]; TEAE, ≥Grade 3", "value": "8 (10.5) n (%)"}, {"measurement": "adverse events resulting in dose reduction, patients", "setting": "[1]; [7]", "value": 28, "unit": "%"}, {"measurement": "adverse events resulting in treatment discontinuation, patients", "setting": "[1]; [7]", "value": 22, "unit": "%"}, {"measurement": ">Grade 2 skin or eye toxicities at the MTD", "setting": "[1]; human, in vivo", "value": "no >Grade 2 skin or eye toxicities were observed"}, {"measurement": "patients with serious pneumonitis", "setting": "[1]; label TVB-2640 = monotherapy", "value": "not observed"}, {"measurement": "Any ≥Grade 3 TEAE", "setting": "[1]; ≥Grade 3, N = 76 monotherapy, N = 55 + paclitaxel", "value": "44 (57.9) n (%)"}, {"measurement": "QTc prolonging effect", "setting": "[2]", "value": "no clinically relevant QTc prolonging effect; also recorded: no significant gastrointestinal or serum chemistry toxicities or evidence of QTc prolongation; also recorded: no evidence of QTc prolongation"}, {"measurement": "DLT: PPE syndrome", "setting": "[3]; Grade 3 with paclitaxel, label TVB-2640 = monotherapy", "value": 3, "unit": "n"}, {"measurement": "DLTs, total number", "setting": "[3]; all dose levels, label TVB-2640 = monotherapy", "value": 6}, {"measurement": "nature of DLTs", "setting": "[3]; in vivo", "value": "reversible skin and ocular effects"}, {"measurement": "DLTs at 200 mg flat dose", "setting": "[3]; label TVB-2640 = monotherapy (N = 6)", "value": "no DLTs observed"}, {"measurement": "DLT: Grade 3 corneal edema", "setting": "[3]; monotherapy", "value": 1, "unit": "n"}, {"measurement": "DLT: iritis", "setting": "[3]; monotherapy", "value": 1, "unit": "n"}, {"measurement": "DLT: keratitis", "setting": "[3]; monotherapy", "value": 1, "unit": "n"}, {"measurement": "patients with DLTs at 250 mg flat dose", "setting": "[3]; monotherapy, bilateral eye keratitis and PPE syndrome", "value": "2 of 6"}, {"measurement": "flat dose equivalent of the MTD/RP2D", "setting": "[3]; monotherapy, depending on body surface area", "value": "150 to 200", "unit": "mg"}, {"measurement": "Tmax", "setting": "clinical", "value": "~4", "unit": "h"}, {"measurement": "half-life", "setting": "clinical", "value": "10 to 13", "unit": "h"}, {"measurement": "PR rate (confirmed) / best response of CR or PR", "setting": "[4]; 6/53 evaluable patients with paclitaxel, label TVB-2640 = monotherapy", "value": "no patient treated with monotherapy had a complete or partial response; also recorded: No patient had a best response of complete response (CR) or partial response (PR)"}, {"measurement": "time to progression (TTP), NSCLC KRAS^WT disease", "setting": "[4]; median, N = 6 monotherapy, label TVB-2640 = monotherapy", "value": 5, "unit": "weeks"}, {"measurement": "time to progression (TTP), NSCLC KRAS^MUT disease", "setting": "[4]; median, N = 11 monotherapy, label TVB-2640 = monotherapy", "value": 22, "unit": "weeks"}, {"measurement": "patients who experienced SD", "setting": "[4]; monotherapy, 29/69 evaluable patients", "value": 42, "unit": "%"}]}
{"compound": "TVB-3166", "values": [{"measurement": "sensitivity of KRAS^MUT versus KRAS^WT NSCLC cell lines to killing", "setting": "[5]", "value": "more sensitive to killing with FASN inhibition than KRAS wild-type (KRAS^WT) lines"}]}
